Test: Inhibition of human 20S proteasome chymotrypsin-like activity by fluorimetric assay
Details: read-out: IC50
In short: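 Human 20S proteasome preincubated with test compound, then Suc-Leu-Leu-Val-Tyr-AMC hydrolysis monitored 1 h at 37 °C by fluorescence (excitation 360 nm, 465 nm). Buffer pH 7.5: 20 mM Tris, 1 mM DTT, 10% glycerol, 0.02% (w/v) SDS; DMSO 3% (v/v) final. IC50 from five concentrations, each in duplicate; bortezomib standard.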

IC50	Compound
87 nM	COc1ccccc1C(CC(=O)N[C@@H](CC(C)C)B(O)O)NC(=O)c1cccnc1 (stereo not given in full)
19 nM	COc1cccc(C(CC(=O)N[C@@H](CC(C)C)B(O)O)NC(=O)c2cccnc2)c1 (stereo not given in full)
26.9 nM	CC(C)C[C@H](NC(=O)CC(NC(=O)c1cccnc1)c1cccc([N+](=O)[O-])c1)B(O)O (stereo not given in full)
7300 nM	CC(C)C[C@H](NC(=O)CC(NC(=O)c1cccnc1)c1ccc([N+](=O)[O-])cc1)B(O)O (stereo not given in full)
1250 nM	Cc1ccccc1C(CC(=O)N[C@@H](CC(C)C)B(O)O)NC(=O)c1cccnc1 (stereo not given in full)
50.1 nM	Cc1cccc(C(CC(=O)N[C@@H](CC(C)C)B(O)O)NC(=O)c2cccnc2)c1 (stereo not given in full)
1250 nM	CCCC[C@H](NC(=O)CC(NC(=O)c1ccccc1)c1cccc(F)c1)B(O)O (stereo not given in full)
1200 nM	O=C(CC(NC(=O)c1ccccc1)c1cccc(F)c1)N[C@@H](Cc1ccccc1)B(O)O (stereo not given in full)
301 nM	O=C(CC(NC(=O)c1ccccc1)c1cccc(F)c1)N[C@@H](Cc1ccccc1F)B(O)O (stereo not given in full)
1620 nM	O=C(CC(NC(=O)c1ccccc1)c1cccc(Cl)c1)N[C@@H](Cc1ccccc1)B(O)O (stereo not given in full)
120 nM	Cc1cccc(C[C@H](NC(=O)CC(NC(=O)c2ccccc2)c2cccc(F)c2)B(O)O)c1 (stereo not given in full)
131 nM	O=C(CC(NC(=O)c1ccccc1)c1cccc(F)c1)N[C@@H](Cc1cccc(F)c1)B(O)O (stereo not given in full)
501 nM	Cc1ccc(C[C@H](NC(=O)CC(NC(=O)c2ccccc2)c2cccc(F)c2)B(O)O)cc1 (stereo not given in full)
75.8 nM	O=C(CC(NC(=O)c1ccccc1)c1cccc(F)c1)N[C@@H](Cc1ccc(F)cc1)B(O)O (stereo not given in full)
316 nM	CCCC[C@H](NC(=O)CC(NC(=O)c1ccccc1)c1cccc(Cl)c1)B(O)O (stereo not given in full)
371 nM	O=C(CC(NC(=O)c1ccccc1)c1cccc(Cl)c1)N[C@@H](Cc1ccccc1F)B(O)O (stereo not given in full)
1150 nM	Cc1ccc(C[C@H](NC(=O)CC(NC(=O)c2ccccc2)c2cccc(Cl)c2)B(O)O)cc1 (stereo not given in full)
194 nM	O=C(CC(NC(=O)c1ccccc1)c1cccc(Cl)c1)N[C@@H](Cc1ccc(F)cc1)B(O)O (stereo not given in full)

IC50	Compound
1480 nM	CCCC[C@H](NC(=O)CC(NC(=O)c1cccnc1)c1cccc(OC)c1)B(O)O (stereo not given in full)
1090 nM	COc1cccc(C(CC(=O)N[C@@H](Cc2ccccc2)B(O)O)NC(=O)c2cccnc2)c1 (stereo not given in full)
602 nM	COc1cccc(C(CC(=O)N[C@@H](Cc2ccccc2F)B(O)O)NC(=O)c2cccnc2)c1 (stereo not given in full)
1770 nM	COc1cccc(C(CC(=O)N[C@@H](Cc2cccc(C)c2)B(O)O)NC(=O)c2cccnc2)c1 (stereo not given in full)
89.1 nM	COc1cccc(C(CC(=O)N[C@@H](Cc2cccc(F)c2)B(O)O)NC(=O)c2cccnc2)c1 (stereo not given in full)
930 nM	COc1cccc(C(CC(=O)N[C@@H](Cc2ccc(C)cc2)B(O)O)NC(=O)c2cccnc2)c1 (stereo not given in full)
63 nM	COc1cccc(C(CC(=O)N[C@@H](Cc2ccc(F)cc2)B(O)O)NC(=O)c2cccnc2)c1 (stereo not given in full)
97.7 nM	CC(C)C[C@H](NC(=O)CC(NC(=O)c1cnccn1)c1cccc(Cl)c1)B(O)O (stereo not given in full)
117 nM	CC(C)C[C@H](NC(=O)CC(NC(=O)c1ccc2ccccc2c1)c1cccc(Cl)c1)B(O)O (stereo not given in full)
21.8 nM	CC(C)C[C@H](NC(=O)CC(NC(=O)[C@H]1CCCc2ccccc21)c1cccc(Cl)c1)B(O)O (stereo not given in full)
190 nM	CC(C)C[C@H](NC(=O)CC(NC(=O)c1cccc2c1CCCC2)c1cccc(Cl)c1)B(O)O (stereo not given in full)
28.1 nM	COc1cccc(C(CC(=O)N[C@@H](CC(C)C)B(O)O)NC(=O)[C@H]2CCCc3ccccc32)c1 (stereo not given in full)
158 nM	COc1cccc(C(CC(=O)N[C@@H](CC(C)C)B(O)O)NC(=O)c2cccc3c2CCCC3)c1 (stereo not given in full)
39.8 nM	CC(C)C[C@H](NC(=O)CC(NC(=O)c1ccccc1)c1ccccc1)B(O)O (stereo not given in full)
26.3 nM	Cc1ccc(C(CC(=O)N[C@@H](CC(C)C)B(O)O)NC(=O)c2ccccc2)cc1 (stereo not given in full)
32.8 nM	COc1ccc(C(CC(=O)N[C@@H](CC(C)C)B(O)O)NC(=O)c2ccccc2)cc1 (stereo not given in full)
20.8 nM	CC(C)C[C@H](NC(=O)CC(NC(=O)c1ccccc1)c1ccc(Cl)cc1)B(O)O (stereo not given in full)

Source: ChEMBL document CHEMBL1629441, “Synthesis, in vitro and in vivo biological evaluation, and comprehensive understanding of structure-activity relationships of dipeptidyl boronic acid proteasome inhibitors constructed from β-amino acids” (J Med Chem, 2010)
